Source: ChEMBL document CHEMBL4513216, “Probing the Open Global Health Chemical Diversity Library for Multistage-Active Starting Points for Next-Generation Antimalarials” (ACS Infect Dis, 2020)

Test system: not listed separately
Assay: (§1) Toxicity liver stage against HepG2, at 10uM
Format: cell-based
Design: test concentration 10 uM, cell line HepG2-A16-CD81EGFP
Conditions: human, HepG2-A16-CD81EGFP cells; read-out: INHIBITION
Method in brief: (§2)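 Uninfected HepG2-A16-CD81EGFP cells, 3 × 10^3 per well, 1536-well, plated on prespotted compound at 10 μM final, parasite-free screening media added to match infected plates; puromycin 10 μM positive, DMSO 0.5% negative; run in parallel with 48 h PbLuc assay at 37 °C, 5% CO2; viability by CellTiter-Glo luminescence, normalized to controls.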
In the case of CC(=O)c1ccc(OCC(=O)c2cccn2C)cc1, the cytotoxicity at 10 µM is reported as 27.6%. For COc1ccc(C(=O)Nc2cccc(SC)c2)c(OC)n1, the cytotoxicity at 10 µM was 13.2%. In the case of O=C(NCCc1nccs1)c1n[nH]c2c1CCC2, the cytotoxicity at 10 µM is reported as 3.89%. In the case of CCc1c(C)nn2c(O)cc(C3CCN(C(=O)c4ccccn4)C3)nc12 (stereo unspecified), the cytotoxicity at 10 µM is reported as 6.7%. For Cc1cccc(NC(=O)NC2CCC3(C2)OCCO3)c1Cl (stereo unspecified), the cytotoxicity at 10 µM was 10.6%. With CC(O)CN1CCN(Cc2coc(-c3cccc(Cl)c3)n2)CC1 (stereo unspecified) the cytotoxicity at 10 µM was -4.73%. Cc1cc(C(=O)N2CCNC(=O)C2)c(C)n1Cc1ccccn1 gave a cytotoxicity at 10 µM of -2.33%. With NC(=O)C(NC1CCN(CC2CCCCC2)CC1)c1ccccc1 (stereo unspecified) the cytotoxicity at 10 µM was -4.57%. COc1ccc(F)cc1CN1CCN(Cc2nccn2C)C(C)C1 (stereo unspecified) gave a cytotoxicity at 10 µM of 2.01%. For N#CCCN(Cc1ccco1)C(=O)CCCc1ccccc1, the cytotoxicity at 10 µM was 73.1%. In the case of Cc1cnc(CNC(=O)NCCOc2ncccc2Cl)s1, the cytotoxicity at 10 µM is reported as 8.35%. Work on Cc1cnc(CCNC(=O)NCCOc2ncccc2Cl)s1 yielded a cytotoxicity at 10 µM of 9.18%. Cc1cnc(NC(=O)NCCOc2ncccc2Cl)s1 gave a cytotoxicity at 10 µM of 6.62%. Molecule COc1ccc(C)cc1CNC(=O)C1=NN(c2ccccc2)C(=O)CN1 has a cytotoxicity at 10 µM of 12.8%. With O=C(c1ccn(-c2cccc(F)c2)n1)N1CCN(CCO)CC1 the cytotoxicity at 10 µM was -4.67%. Molecule CCc1noc(CNc2c(F)cccc2-n2cccn2)n1 has a cytotoxicity at 10 µM of -5.14%. Work on O=C1CN(Cc2nnc(-c3ccc(Cl)cc3)o2)CCN1 yielded a cytotoxicity at 10 µM of -0.238%. CC(Cn1cccn1)NC(=O)Nc1ccc(N2CCCCC2)nc1 (stereo unspecified) gave a cytotoxicity at 10 µM of -4.39%. With Cc1ccc(NC(=O)NC(C)Cn2cccn2)cc1 (stereo unspecified) the cytotoxicity at 10 µM was -0.577%. Work on CSC(C)(C)CNC(=O)Nc1cccc(-c2nccn2C)c1 yielded a cytotoxicity at 10 µM of -3.13%. Cc1ccc(C(=O)Nc2ccc(N(C)C)nc2)n1C gave a cytotoxicity at 10 µM of -9.38%. Molecule CN(C)C(=O)c1cnc(-c2ccc3c(c2)OCO3)s1 has a cytotoxicity at 10 µM of 5.29%. In the case of COc1ccccc1OCC(=O)NCc1ncc(C)c(OC)c1C, the cytotoxicity at 10 µM is reported as -6.63%. Molecule CNC(=O)c1ccc(CNC(=O)c2cc(C(C)C)n(C)n2)cc1 has a cytotoxicity at 10 µM of -9.71%. O=C(Nc1ccccc1)c1ccc(NCc2nccs2)nn1 showed a cytotoxicity at 10 µM of 5.62%. In the case of Cc1nc(-c2cccc(C(=O)N(C)C)c2)cs1, the cytotoxicity at 10 µM is reported as 1.77%. In the case of Clc1ccc(CNc2ccc(Cl)cn2)cc1, the cytotoxicity at 10 µM is reported as 6.96%. For Cc1ccsc1CNC(=O)CSc1nnc[nH]1, the cytotoxicity at 10 µM was -0.655%. With CNc1ncc(CN(C)C(=O)[C@@]23CNC[C@@H]2CN(C(=O)C2CC2)C3)cn1 the cytotoxicity at 10 µM was 4.67%. With CC(NS(C)(=O)=O)C(=O)N(C)Cc1csc(-c2ccccc2)n1 (stereo unspecified) the cytotoxicity at 10 µM was 2.5%. FC(F)(F)C1CN(c2nc(-c3ccccc3)no2)CCO1 (stereo unspecified) showed a cytotoxicity at 10 µM of -1.52%. CC(C)N1CCN(CCn2cnc3c(F)cccc3c2=O)CC1 gave a cytotoxicity at 10 µM of 1.64%. Molecule CO[C@H]1C[C@@H](O)C12CCN(C(=O)c1cccc(CCC(C)(C)O)c1)CC2 has a cytotoxicity at 10 µM of 2.74%. With CCCc1cnc(C)nc1N1CCC2(CC1)CNC(=O)O2 the cytotoxicity at 10 µM was 44.6%. For O=C(Nc1ccc(F)cc1)C1CNCCN1C(=O)CC1CCCCC1 (stereo unspecified), the cytotoxicity at 10 µM was 7.01%. With COc1ccccc1[C@@H]1CN(Cc2nccn2C)C[C@H]1C(=O)O the cytotoxicity at 10 µM was -4.83%. In the case of CN(Cc1ccco1)c1ccc(-c2nccn2C)nn1, the cytotoxicity at 10 µM is reported as -0.447%. With CC(C)NC(=O)N(C)C(c1cccc(F)c1)c1ccccn1 (stereo unspecified) the cytotoxicity at 10 µM was 4.86%. Cc1nnc(NC(=O)NCc2ccc(F)cc2)s1 gave a cytotoxicity at 10 µM of -26%. For CN(C)C(=O)c1cccc(CN2CCN(CCO)CC2)c1, the cytotoxicity at 10 µM was -28.6%. O=C(Nc1cccnc1)C1=NN(c2ccccc2)C(=O)CN1 showed a cytotoxicity at 10 µM of -7.12%. In the case of Cc1cc(N2CCC(C(=O)N(C)C)CC2)nc(-c2ccncc2)n1, the cytotoxicity at 10 µM is reported as -17.1%. For CN(C)S(=O)(=O)N1C[C@H]2CCC[C@@]2(COCc2cccnc2)C1, the cytotoxicity at 10 µM was 9.19%. With CN1C[C@H]2CC[C@@H](C1)N(Cc1ccccc1OCCN1CCOCC1)C2 the cytotoxicity at 10 µM was -3%. With Cc1ccc(SCCCNC(=O)c2cn(C3CCC(N)CC3)nn2)cc1 (stereo unspecified) the cytotoxicity at 10 µM was -8.33%.

Test system: HepG2
Assay: as §1
Format: cell-based
Design: test concentration 10 uM, cell line HepG2-A16-CD81EGFP
Conditions: human, hepg2, 10 µM; 10 µM
Method in brief: as §2
In the case of CCc1c(C)nn2c(O)cc(C3CCN(C(=O)c4ccccn4)C3)nc12 (stereo unspecified), the INHIBITION is reported as 4.85%.
